The source made the active and inactive calls. The rule behind the calls is not given here.
Tests used:
[1] = Selectivity index, ratio of CC50 for human HeLa cells to IC50 for Plasmodium falciparum 3D7 ring stage cells; assay type: functional
Summary of the method: (§1)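 Ratio of HeLa MTT CC50 to Malstat IC50 against the stated P. falciparum strain (ring-stage, triplicate, 1% parasitemia).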

[2] = Selectivity index, ratio of CC50 for human HeLa cells to IC50 for Plasmodium falciparum Dd2 ring stage cells; assay type: functional; summary of the method: as §1
[3] = tested on: Plasmodium falciparum; assay: Antiplasmodial activity against drug resistant Plasmodium falciparum Dd2 ring stage cells assessed as reduction parasitemia by Malstat assay; assay type: functional, organism-based
[4] = tested on: Plasmodium falciparum; assay: Antiplasmodial activity against Plasmodium falciparum 3D7 ring stage cells assessed as reduction parasitemia by Malstat assay; assay type: functional, organism-based
[5] = tested on: HeLa; assay: Cytotoxicity against human HeLa cells by MTT assay; assay type: cell-based
Summary of the method: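 MTT reduction assay on HeLa cells (DMEM, 10% heat-inactivated FCS) with serial dilutions; CC50 taken as concentration giving 50% growth inhibition, ± SEM.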

[6] = tested on: Human immunodeficiency virus 1; assay: Antiviral activity against VSV-G pseudotyped HIV1 lentiviral particles infected in human HeLa cells incubated for 48 hrs by spectrofluorometry; assay type: functional, organism-based
[7] = Selectivity index, ratio of CC50 for human HeLa cells to IC50 for VSV-G pseudotyped HIV1 lentiviral particles; assay type: functional
Summary of the method: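 Ratio of HeLa MTT CC50 to IC50 in the 48 h VSV-G-pseudotyped HIV-1 reporter assay in HeLa cells.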

[8] = tested on: Plasmodium falciparum; assay: Antiplasmodial activity against Plasmodium falciparum NF54 assessed as reduction in stage IV and V gametocyte formation at IC50 level incubated for 48 hrs measured 7 days post compound wash by Giemsa staining; assay type: functional, organism-based
[9] = tested on: Blood; assay: Drug metabolism in C57/BL6 mouse blood assessed as dihydroartemisinin level at 20 mg/kg, po dissolved in Pheroid formulation; assay type: ADME, organism-based; design: dose 20 mg/kg, route oral; conditions: in vivo
Summary of the method: (§2)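 Male C57/BL6 mice given 20 mg/kg by oral gavage (200 µl) in 10% DMSO (resuspended precipitate) or Pheroid vesicles; tail blood at 30–480 min (DMSO) or 10–420 min (Pheroid), plasma separated; parent, AZT and DHA quantified by LC–MS/MS after acetonitrile extraction with deoxythymidine internal standard, calibration in plasma.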

[10] = Prodrug release in buffer assessed as azidothymidine level; assay type: physicochemical
[11] = tested on: Blood; assay: Drug metabolism in C57/BL6 mouse blood assessed as dihydroartemisinin level at 20 mg/kg, po dissolved in 10% DMSO; assay type: ADME, organism-based; design: dose 20 mg/kg, route oral; conditions: in vivo; summary of the method: as §2
[12] = Cmax in C57/BL6 mouse plasma at 20 mg/kg, po dissolved in Pheroid formulation; assay type: ADME, organism-based; design: dose 20 mg/kg, route oral; summary of the method: as §2
[13] = tested on: Blood; assay: Drug metabolism in C57/BL6 mouse blood assessed as azidothymidine level at 20 mg/kg, po dissolved in 10% DMSO; assay type: ADME, organism-based; design: dose 20 mg/kg, route oral; conditions: in vivo; summary of the method: as §2
[14] = tested on: Plasma; assay: Drug metabolism in C57/BL6 mouse plasma assessed as azidothymidine level at 20 mg/kg, po dissolved in Pheroid formulation; assay type: ADME, organism-based; design: dose 20 mg/kg, route oral; conditions: in vivo; summary of the method: as §2
[15] = tested on: Human immunodeficiency virus 1; assay: Antiviral activity against HIV1 NL43 infected din human MT4 cells pre-incubated in presence of compound for 48 hrs followed by TZM cells infection with compound treated virus supernatant by X-gal staining based microscopy; assay type: functional, organism-based; conditions: Human immunodeficiency virus 1, NL43, TZM
Summary of the method: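 MT4 co-culture with NL43 HIV-1 preincubated 4 h at 37 °C, then compounds in DMSO added at six concentrations for 48 h; cell-free supernatant used to infect TZM cells in triplicate; after 2 days cells fixed (acetone/ethanol), X-Gal stained 2–4 h, blue cells counted; uninfected and untreated-infected wells set as 100% and 0% activity.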

[16] = tested on: Blood; assay: Drug metabolism in C57/BL6 mouse blood assessed as azidothymidine level at 20 mg/kg, po dissolved in Pheroid formulation; assay type: ADME, organism-based; design: dose 20 mg/kg, route oral; conditions: in vivo; summary of the method: as §2
[17] = Drug metabolism in C57/BL6 mouse liver microsomes measured after 15 mins; assay type: ADME, Microsome; conditions: read-out: Drug metabolism
Summary of the method: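 Compound at 1 µM final incubated at 37 °C with mouse liver microsomes (0.2 mg/ml protein) in phosphate buffer pH 7.4; started with 1 mM NADPH; aliquots at 0, 15, 30, 45 min quenched in cold acetonitrile; parent remaining (% of time zero) and released AZT/DHA measured by LC–MS/MS.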

[18] = Prodrug release in buffer assessed as dihydroartemisinin level; assay type: physicochemical
[19] = tested on: Plasma; assay: Drug metabolism in C57/BL6 mouse plasma assessed as dihydroartemisinin level at 20 mg/kg, po dissolved in Pheroid formulation; assay type: ADME, organism-based; design: dose 20 mg/kg, route oral; conditions: in vivo; summary of the method: as §2
[20] = tested on: Plasma; assay: Drug metabolism in C57/BL6 mouse plasma assessed as azidothymidine level at 20 mg/kg, po dissolved in 10% DMSO; assay type: ADME, organism-based; design: dose 20 mg/kg, route oral; conditions: in vivo; summary of the method: as §2
[21] = tested on: Mus musculus; assay: Toxicity in Plasmodium […] N infected in C57/BL6 mouse assessed as parasitemia at 20 mg/kg, po dosed 30 mins post parasite infection and same dose repeated on days 1, 2 and 3 post infection measured on parasitemia day 2 to 7; assay type: organism-based; design: dose 20 mg/kg, route oral; conditions: in vivo, 0.5 h
Summary of the method: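 Infected mice dosed orally at 20 mg/kg on days 0–3 (first dose 30 min after intraperitoneal infection); death of treated infected mice before day 6 counted as toxic death; parasitemia followed on Giemsa smears to day 7.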

[22] = tested on: Plasma; assay: Drug metabolism in C57/BL6 mouse plasma assessed as dihydroartemisinin level at 20 mg/kg, po dissolved in 10% DMSO; assay type: ADME, organism-based; design: dose 20 mg/kg, route oral; conditions: in vivo; summary of the method: as §2
[23] = Plasmodium falciparum, 3D7, read-out: IC50
[24] = Human immunodeficiency virus 1, HeLa, 48 h, read-out: IC50

Structure (SMILES)	Ratio CC50/IC50 [1]	Ratio CC50/IC50 [2]	IC50 [3] [µM]	IC50 [4, 23] [µM]	IC50 [5] [µM]	IC50 [6, 24] [µM]	Ratio CC50/IC50 [7]	IC50 ([6]; hela)	further results
Cc1cn([C@H]2C[C@H](N=[N+]=[N-])[C@@H](CO)O2)c(=O)n(CCNc2ccnc3cc(Cl)ccc23)c1=O	>217.4	>153.8	0.65	0.46	> 100	7.15	>14		
Cc1nnc(C(=O)NC(C)(C)c2nc(C(=O)NCc3ccc(F)cc3)c(O)c(=O)n2C)o1 [RALTEGRAVIR]					> 100	0.01	>10000		IC50 [4]: Not Active
CCN(CC)CCCC(C)Nc1ccnc2cc(Cl)ccc12 (stereo not drawn) [CHLOROQUINE]					> 100	12.5			
NCCCCCNc1ccnc2cc(Cl)ccc12	>435.7	>246.3	0.23	0.13	56.6			Not Active	
C[C@H]1[C@@H](O)O[C@@H]2O[C@@]3(C)CC[C@H]4[C@H](C)CC[C@@H]1[C@@]24OO3 [ARTENIMOL]	>3333.3		0.01	0.03	> 100			Not Active	inhibition [8]: Active
Cc1cn([C@H]2C[C@H](NC(=O)NCCCCCNc3ccnc4cc(Cl)ccc34)[C@@H](CO[Si](c3ccccc3)(c3ccccc3)C(C)(C)C)O2)c(=O)[nH]c1=O	62.3	451.6	0.08	0.58	36.1	7.92	4.6		
Cc1cn([C@H]2C[C@H](NC(=O)NCCNc3ccnc4cc(Cl)ccc34)[C@@H](CO)O2)c(=O)[nH]c1=O	>28.3	>3.2	31.6	3.53	> 100			Not Active	
Cc1cn([C@H]2C[C@H](NC(=O)C(=O)NCCCCCNc3ccnc4cc(Cl)ccc34)[C@@H](CO[Si](c3ccccc3)(c3ccccc3)C(C)(C)C)O2)c(=O)[nH]c1=O	75.4	358.1	0.08	0.38	28.7	0.9	31.8		
Cc1cn([C@H]2C[C@H](NC(=O)CC3CCC4(CC3)OOC3(OO4)C4CC5CC(C4)CC3C5)[C@@H](CO[Si](c3ccccc3)(c3ccccc3)C(C)(C)C)O2)c(=O)[nH]c1=O (stereo partly drawn)	>370.4	>526.3	0.19	0.27	> 100			Not Active	
Cc1cn([C@H]2C[C@H](N=[N+]=[N-])[C@@H](CO)O2)c(=O)n(Cc2cccc(Nc3ccnc4cc(Cl)ccc34)c2)c1=O	>625	>454.5	0.22	0.16	> 100	1.76	>56.8		
Cc1cn([C@H]2C[C@H](n3cc(CO[C@H]4O[C@@H]5O[C@@]6(C)CC[C@H]7[C@H](C)CC[C@@H]([C@H]4C)[C@@]57OO6)nn3)[C@@H](CO)O2)c(=O)[nH]c1=O	>370.4	>1000	0.1	0.27	> 100	11.1	>9		
COc1cc(NC(C)CCCN)c2ncccc2c1 (stereo not drawn)									inhibition [8]: Active
Cc1cn([C@H]2C[C@H](NC(=O)C(=O)NCCCCCNc3ccnc4cc(Cl)ccc34)[C@@H](CO)O2)c(=O)[nH]c1=O	>51.5	>9.5	10.6	1.94	> 100			Not Active	
Cc1cn([C@H]2C[C@H](N=[N+]=[N-])[C@@H](CO[C@H]3O[C@@H]4O[C@@]5(C)CC[C@H]6[C@H](C)CC[C@@H]([C@H]3C)[C@@]46OO5)O2)c(=O)[nH]c1=O	>3333.3	>10000	0.01	0.03	> 100	2.86	>35		Drug metabolism [9]: Not Active; Drug metabolism [10]: Active; Drug metabolism [11]: Not Active; Cmax [12]: 40 ng/mL; Drug metabolism [13]: Active; inhibition [8]: Active; Drug metabolism [14]: Active; IC50 [15]: 0.485 µM; Drug metabolism [16]: Active; metabolised at 0.25 h [17]: > 90%; Drug metabolism [18]: Not Active; Drug metabolism [19]: Active; Drug metabolism [20]: Not Active; Activity [21]: Non-toxic; Drug metabolism [22]: Active
OCCNc1ccnc2cc(Cl)ccc12	>45.5	>58.1	1.72	2.2	> 100			Not Active	
Cc1cn([C@H]2C[C@H](NC(=O)CC3CCC4(CC3)OOC3(OO4)C4CC5CC(C4)CC3C5)[C@@H](CO)O2)c(=O)[nH]c1=O (stereo partly drawn)	106.3	233.8	0.1	0.22	23.4			Not Active	
OCc1cccc(Nc2ccnc3cc(Cl)ccc23)c1	>70.4	>68.5	1.46	1.42	> 100			Not Active	
NCCNc1ccnc2cc(Cl)ccc12	2114.7	275.8		0.03	63.4			Not Active	
CCOC(=O)C(=O)N[C@H]1C[C@H](n2cc(C)c(=O)[nH]c2=O)O[C@@H]1CO[Si](c1ccccc1)(c1ccccc1)C(C)(C)C	5.75	5.3	12.1	11.1	64			Not Active	
Cc1cn([C@H]2C[C@H](NC(=O)NCCNc3ccnc4cc(Cl)ccc34)[C@@H](CO[Si](c3ccccc3)(c3ccccc3)C(C)(C)C)O2)c(=O)[nH]c1=O	64.3	69.9	0.34	0.37	23.8			Not Active	
Cc1cn([C@H]2C[C@H](N=[N+]=[N-])[C@@H](CO)O2)c(=O)[nH]c1=O [ZIDOVUDINE]					> 100	0.04			IC50 [4]: Not Active
Cc1cn([C@H]2C[C@H](NC(=O)NCCCCCNc3ccnc4cc(Cl)ccc34)[C@@H](CO)O2)c(=O)[nH]c1=O	>19.3	>12.5	8.02	5.18	> 100			Not Active	

Reference: ChEMBL document CHEMBL2069294, “Synthesis and evaluation of hybrid drugs for a potential HIV/AIDS-malaria combination therapy” (Bioorg Med Chem, 2012)
